Series [1] in a line: Cytotoxicity against mouse SMB.s15 cells at 20 uM after 5 days by MTT assay. The class given is cell-based. The conditions noted are these: smb.s15, 120 h. Put shortly:
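SMB.s15 cells at 12,000 cells/well, exposed to compound for 5 days at 37 °C (DMSO stock diluted via HBSS into medium). Viability measured by MTT assay per the reagent's standard protocol.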

The nature of series [2]: Antiprion activity against PrPsc infected in mouse SMB.s15 cells assessed as complete clearance of PrPSc after 5 days by dot blot analysis. In kind it is cell-based. To be noted: SMB.s15, 120 h. Put shortly: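 SMB.s15 cells (scrapie-infected, mesodermal origin) in Medium 199 with 10% newborn calf and 5% fetal calf serum, seeded at 12,000 cells/well, 24 h attachment. Compound added from DMSO stock via HBSS dilution, 5 days at 37 °C. Lysates dot-blotted, proteinase K digestion (1 h, 37 °C), guanidine thiocyanate, anti-PrP 6H4 mAb, ECL. Triplicate, PrPSc relative to DMSO-only control.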

Series [3] can be described thus: (§1) Toxicity in zebrafish assessed as organism survival at 5 uM treated at 48 hrs post-fertilization measured after 3 days. The class given is organism-based, Danio rerio. To be noted: in vivo. The essentials: (§2)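 AB wild-type zebrafish embryos dechorionated with pronase at 48 hpf, 3 per well in methylene blue-free E3 medium. Dosed at 5 uM from 10 mM DMSO stocks (1% v/v DMSO). Kept at 28 °C for 72 h without food; survival scored at day 5 versus vehicle controls. Two experiments, each in triplicate.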

Series [4] can be described thus: Toxicity in zebrafish assessed as mortality rate at 5 uM measured after 72 hrs. In kind it is organism-based, Danio rerio. The conditions noted are these: in vivo, read-out: Activity. The essentials: as §2
Another series deals with ScN2a. Put plainly: Cytotoxicity against mouse ScN2a cells up to 32 uM. In kind it is cell-based. Put shortly:
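ScN2a cells seeded separately in 96-well plates. Calcein cell viability assay run in parallel with the ELISA screen, up to 32 uM maximum.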

The nature of series [5]: Metabolic stability in mouse liver microsomes assessed as compound remaining after 30 mins by HPLC analysis. To be noted: read-out: Stability. In kind it is ADME, Microsome. Put shortly:
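Mouse liver microsomes (0.5 mg/mL stock) in 0.2 M potassium phosphate pH 7.0 with DL-isocitrate, MgCl2 and isocitrate dehydrogenase. Preincubated 5 min at 37 °C, then started with NADPH. Sampled at t=0 and after 30 min at 37 °C, quenched in ice-cold acetonitrile with internal standard. Analysed by C18 HPLC, UV at 267 nm, in triplicate.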
(Liver microsomes are a subcellular fraction often used to study metabolism.)

Series [6] is described as follows: Solubility of the compound. In kind it is physicochemical.
Series [7] in a line: Antiprion activity against PrPsc infected in mouse ScN2a cells assessed as complete clearance of PrPSc after 5 days by ELISA. The class given is cell-based. The conditions noted are these: 120 h. Put shortly:
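ScN2a cells (N2a infected with RML prion strain) seeded at 4×10^5 cells/well in MEM with 10% FBS, GlutaMax, geneticin. Compound added 4 h after seeding, 0.5% final DMSO, 5 days at 37 °C. Lysates captured on D18 Fab-coated ELISA plates overnight at 4 °C, HRP-D13 detection, ABTS, absorbance at 405 nm. Dose-response curves from three independent experiments.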
Background: An ELISA detects its analyte on a solid surface through an enzyme-linked reagent.

For another series, the species on record is Danio rerio. The series is described as §1. In kind it is organism-based. The conditions noted are these: in vivo, 72 h, 5 µM. The essentials:
as §2

As usually defined, the EC50 is the concentration giving half of the maximal effect. On to `Cc1ccc(NC(=O)C(=O)c2c[nH]c3cc([N+](=O)[O-])ccc23)cc1`, for which the Activity result (in series [1]; with ScN2a) was “Non-toxic” throughout. The EC50 in series [2] came to 35 nM. In [3], the survival at 72 h, 5 µM was found to be 100%. Besides, in series [4], the mortality at 72 h, 5 µM came out at 20%. In series [5], the remaining at 0.5 h came out at 84.8%.

Take `O=C(Nc1ccc(-c2nnco2)cc1)C(=O)c1c[nH]c2ccccc12`: the solubility entry in series [6] is “Insoluble”.

`Cc1ccc(NC(=O)C(=O)c2c[nH]c3c(Cl)cccc23)cc1`: the Activity entry (in series [1]; with ScN2a) was “Non-toxic” in each case. The EC50 in series [2] was 470 nM; in [7], 1260 nM. Moreover, in [3], the survival at 72 h, 5 µM amounted to 100%. Also, the mortality at 72 h, 5 µM in series [4] was 20%.

Take `Cc1ccc(NC(=O)C(=O)c2c[nH]c3cc(C(C)C)ccc23)cc1`: the Activity result (in [1]; with ScN2a) was “Non-toxic” each time. In addition, the EC50 in series [2] was 610 nM. The mortality at 72 h, 5 µM in series [4] is 20%. In addition, in series [5], the remaining at 0.5 h is 82.6%.

As for `O=C(Nc1ccc(-n2cccn2)cc1)C(=O)c1c[nH]c2cc(Cl)ccc12`, the Activity result (in [1]; in the series on ScN2a) was “Non-toxic” each time. The EC50 is 6.1 nM in series [2] and 175 nM in [7]. Besides, the survival at 72 h, 5 µM in series [3] stood at 100%. The remaining at 0.5 h in series [5] was found to be 96.7%.

In the case of `COc1ccc(NC(=O)C(=O)c2c[nH]c3cc(Cl)ccc23)cc1`, the results for the Activity result (in series [1]; in the series filed under Danio rerio; in the series with ScN2a) were “Non-toxic”, “Toxic” and “Non-toxic”, respectively. Moreover, the EC50 in series [2] worked out at 9.9 nM. Further, in [5], the remaining at 0.5 h stood at 87.3%.

As for `Cc1cccc2[nH]cc(C(=O)C(=O)Nc3ccc(N4CCOCC4)cc3)c12`, the Activity entry in [1] is “Non-toxic”; in the series listed under Danio rerio it was “Toxic”; in the series on ScN2a, “Non-toxic”. Moreover, the EC50 in series [2] was determined as 680 nM. In addition, the mortality at 72 h, 5 µM in series [4] was found to be 20%.

Take `O=C(Nc1ccc(N2CCOCC2)cc1)C(=O)c1c[nH]c2ccccc12`: the Activity result in [1] is on record as “Non-toxic”; in the series filed under Danio rerio it was “Toxic”; in the series on ScN2a, “Non-toxic”. The EC50 turned out to be 9 nM in series [2] and 65 nM in series [7]. Besides, the mortality at 72 h, 5 µM in [4] was 20%.

On to `Cc1ccc(NC(=O)C(=O)c2c[nH]c3cc(C)ccc23)cc1`, for which the Activity entry (in series [1]; in the series on ScN2a) was “Non-toxic” in each case. Moreover, the EC50 in series [2] amounted to 51 nM. For the same compound, in [3], the survival at 72 h, 5 µM turned out to be 100%. Also, in [4], the mortality at 72 h, 5 µM turned out to be 20%. Also, the remaining at 0.5 h in [5] is 90.2%.

In the case of `COc1ccc(NC(=O)C(=O)c2c[nH]c3cc([N+](=O)[O-])ccc23)cc1`, the Activity entry in series [1] is “Non-toxic”; in the series filed under Danio rerio it was “Toxic”; in the series with ScN2a, “Non-toxic”. In addition, the EC50 in series [2] was found to be 10.5 nM. The remaining at 0.5 h in [5] worked out at 90%.

As for `Cc1ccc2[nH]cc(C(=O)C(=O)Nc3ccc(N4CCOCC4)cc3)c2c1`, the Activity entry in series [1] is on record as “Non-toxic”; in the series filed under Danio rerio, “Toxic”; with ScN2a it was “Non-toxic”. The EC50 in [2] came out at 83 nM. The mortality at 72 h, 5 µM in series [4] was 20%.

`COc1ccc(NC(=O)C(=O)c2c[nH]c3cc(C)ccc23)cc1`: the Activity result (in [1]; in the series on ScN2a) was “Non-toxic” in each case. Further, in series [2], the EC50 was found to be 12 nM. Also, the survival at 72 h, 5 µM in series [3] came to 100%. Besides, in [5], the remaining at 0.5 h amounted to 89.1%.

On to `Cc1ccc(NC(=O)C(=O)c2c[nH]c3c(C)cccc23)cc1`, for which the Activity entry is reported as “Non-toxic” in series [1], “Toxic” in the series listed under Danio rerio and “Non-toxic” with ScN2a. The EC50 in [2] is 1400 nM. For the same compound, the mortality at 72 h, 5 µM in series [4] was 20%.

`COc1ccc(NC(=O)C(=O)c2c[nH]c3ccc(Cl)cc23)cc1`: the Activity entry in series [1] is on record as “Non-toxic”; in the series listed under Danio rerio, “Toxic”; in the series on ScN2a, “Non-toxic”. Also, the EC50 in [2] was determined as 470 nM.

As to `COc1ccc(NC(=O)C(=O)c2c[nH]c3cc(C(C)C)ccc23)cc1`, the Activity entry (in series [1]; in the series with ScN2a) was “Non-toxic” each time. The EC50 in series [2] worked out at 330 nM. The survival at 72 h, 5 µM in series [3] turned out to be 100%. Moreover, the remaining at 0.5 h in [5] came out at 86.2%.

`COc1ccc(NC(=O)C(=O)c2c[nH]c3ccccc23)cc1`: the Activity result (in series [1]; with ScN2a) was “Non-toxic” each time. Moreover, the EC50 in [2] worked out at 11 nM; in series [7], 91 nM. In series [3], the survival at 72 h, 5 µM worked out at 100%. Besides, the mortality at 72 h, 5 µM in series [4] amounted to 20%. For the same compound, in series [5], the remaining at 0.5 h came to 67.9%.

Regarding `O=C(Nc1ccc(-n2cncn2)cc1)C(=O)c1c[nH]c2ccccc12`, the solubility result in series [6] was “Insoluble”.

Regarding `Cc1ccc(NC(=O)C(=O)c2c[nH]c3ccc(C)cc23)cc1`, the Activity entry in [1] was “Non-toxic”; in the series listed under Danio rerio it was “Toxic”; in the series with ScN2a, “Non-toxic”. The EC50 in series [2] was determined as 900 nM. In addition, the mortality at 72 h, 5 µM in [4] came to 20%.

Regarding `O=C(Nc1ccc(N2CCOCC2)cc1)C(=O)c1c[nH]c2ccc(Cl)cc12`, the Activity result in [1] is “Non-toxic”; in the series filed under Danio rerio, “Toxic”; in the series with ScN2a, “Non-toxic”. For the same compound, the EC50 in series [2] worked out at 69 nM. For the same compound, the mortality at 72 h, 5 µM in series [4] turned out to be 20%.

On to `O=C(Nc1ccc(-n2cccn2)cc1)C(=O)c1c[nH]c2cc(F)ccc12`, for which the Activity entry in series [1] is listed as “Non-toxic”; in the series listed under Danio rerio, “Toxic”; in the series on ScN2a, “Non-toxic”. The EC50 in series [2] is 1.2 nM.

For the compound `Cc1ccc(NC(=O)C(=O)c2c[nH]c3cc(C#N)ccc23)cc1`, the Activity result (in series [1]; with ScN2a) was “Non-toxic” throughout. Besides, the values for the EC50 in [2] and in [7] were 10.9 nM and 26 nM, respectively. In addition, the survival at 72 h, 5 µM in series [3] amounted to 100%. In addition, the mortality at 72 h, 5 µM in series [4] worked out at 20%. The remaining at 0.5 h in [5] was found to be 88.2%.

`Cc1ccc(NC(=O)C(=O)c2c[nH]c3cc(Cl)ccc23)cc1`: the Activity entry (in series [1]; in the series with ScN2a) was “Non-toxic” throughout. Moreover, in series [2], the EC50 amounted to 100 nM. Further, the survival at 72 h, 5 µM in series [3] was 100%. Also, the mortality at 72 h, 5 µM in [4] amounted to 20%. The remaining at 0.5 h in [5] stood at 85.6%.

On to `COc1ccc(NC(=O)C(=O)c2cn(C)c3cc(Cl)ccc23)cc1`, for which the Activity result is “Non-toxic” in series [1], “Toxic” in the series listed under Danio rerio and “Non-toxic” in the series on ScN2a. Moreover, in series [2], the EC50 amounted to 1630 nM.

With `COc1ccc(NC(=O)C(=O)c2c[nH]c3c(Cl)cccc23)cc1`, the Activity result in series [1] is on record as “Non-toxic”; in the series listed under Danio rerio, “Toxic”; in the series on ScN2a, “Non-toxic”. In addition, the EC50 in [2] is 24 nM; in series [7], 247 nM.

On to `COc1ccc(NC(=O)C(=O)c2c[nH]c3cc(F)ccc23)cc1`, for which the Activity result (in series [1]; with ScN2a) was “Non-toxic” each time. Besides, the EC50 in [2] is 13 nM. For the same compound, the survival at 72 h, 5 µM in [3] was 100%. Besides, the remaining at 0.5 h in series [5] worked out at 74.6%.

As for `O=C(Nc1ccccc1)C(=O)c1c[nH]c2ccc(Cl)cc12`, the results for the Activity result (in series [1]; in the series listed under Danio rerio; in the series on ScN2a) were “Non-toxic”, “Toxic” and “Non-toxic”, respectively. For the same compound, the EC50 in [2] worked out at 1630 nM.

The values above are taken from ChEMBL document CHEMBL1909628, “Discovery of 6-substituted indole-3-glyoxylamides as lead antiprion agents with enhanced cell line activity, improved microsomal stability and low toxicity” (Eur J Med Chem, 2011).
